# Tests used:
# Format in all cases: functional
# Rattus norvegicus [1] = experiment: Amount of glucose in obese Zucker rats after 1 week of treatment at a dose of 30 mg/kg/day
# In short: (§1)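 Female Zucker fatty rats [Crl:(Zuc)-faBR], 10–12 weeks old (400–500 g), gavaged daily with vehicle (20% EtOH/80% PEG-200, 0.25% of body weight) or compound. After a 6-h fast, blood glucose was read by glucometer from tail-prick blood of unanesthetized rats before dosing and after 1 and 2 weeks. Values are mean ± SEM.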
# Rattus norvegicus [2] = experiment: Percent decrease in nonesterified fatty acids in obese Zucker rats after 1 week of treatment at a dose of 100 mg/kg/day; set-up: scale not given: the % may be the effect or the level left
# In short: (§2)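 Female Zucker fatty rats [Crl:(Zuc)-faBR], 10–12 weeks, 400–500 g, acclimated 7 days on chow. Compound or vehicle (20% EtOH/80% PEG-200) given by daily oral gavage for 2 weeks, 0–100 mg/kg/day. After a 6 h fast, blood was taken before dosing, at 1 wk and at 2 wk. Serum lipids, NEFA and insulin (ELISA) were measured; glucose by glucometer. HDL/non-HDL-C came from Superose 6 gel-filtration profiles. Values are % change from pretreatment, mean ± SEM.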
# Rattus norvegicus [3] = experiment: Amount of HDL-cholesterol in obese Zucker rats after 2 weeks of treatment at a dose of 10 mg/kg/day
# In short: (§3)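 Female Zucker fatty rats [Crl:(Zuc)-faBR], 10–12 weeks old (400–500 g), dosed once daily by oral gavage in 20% EtOH/80% PEG-200 (dose volume 0.25% of body weight). Rats were fasted 6 h and bled before dosing and at day 7 (orbital plexus), and at day 14 (cardiac puncture). Serum cholesterol fractions came from Superose 6 gel-filtration lipoprotein profiles (% peak area × serum total cholesterol). Values are mean ± SEM.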
# Rattus norvegicus [4] = experiment: Amount of non-HDL-cholesterol in obese Zucker rats after 1 week of treatment at a dose of 3 mg/kg/day; in short: as §3
# Rattus norvegicus [5] = experiment: Amount of HDL-cholesterol in obese Zucker rats after 2 weeks of treatment at a dose of 100 mg/kg/day; in short: as §3
# Rattus norvegicus [6] = experiment: Amount of triglycerides in obese Zucker rats after 1 week of treatment at a dose of 3 mg/kg/day
# In short: (§4)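 Female Zucker fatty rats [Crl:(Zuc)-faBR], 10–12 weeks old (400–500 g), dosed once daily by oral gavage in 20% EtOH/80% PEG-200 for up to 14 days. After a 6-h fast, serum was taken pre-dose, at day 7 (orbital venous plexus, O2/CO2 anaesthesia) and at day 14 (cardiac puncture), stored at −80 °C, and assayed on a Hitachi 912 automatic analyzer. Mean ± SEM.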
# Rattus norvegicus [7] = experiment: Amount of glucose in obese Zucker rats after 2 weeks of treatment at a dose of 3 mg/kg/day; in short: as §1
# Rattus norvegicus [8] = experiment: Amount of HDL-cholesterol in obese Zucker rats after 2 weeks of treatment at a dose of 3 mg/kg/day; in short: as §3
# Rattus norvegicus [9] = experiment: Amount of triglycerides in obese Zucker rats at pre-treatment at a dose of 0 mg/kg/day; in short: as §4
# Rattus norvegicus [10] = experiment: Amount of non-HDL-cholesterol in obese Zucker rats at pre-treatment at a dose of 0 mg/kg/day
# In short: (§5)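 Female obese Zucker fatty rats [Crl:(Zuc)-faBR], 10–12 weeks old (400–500 g), on chow. Compound in 20% EtOH/80% PEG-200 (v/v) given by daily oral gavage. After a 6-h fast, serum was taken before dosing and at 7 days (orbital plexus), and at 14 days (cardiac puncture). Lipoprotein cholesterol came from Superose 6HR gel-filtration profiles × serum total cholesterol. Mean ± SEM.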
# Rattus norvegicus [11] = experiment: Amount of insulin in obese Zucker rats after 2 weeks of treatment at a dose of 3 mg/kg/day
# In short: (§6)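 Female obese Zucker rats [Crl:(Zuc)-faBR], 400–500 g, given daily oral gavage in 20% EtOH/80% PEG-200 for up to 14 days. After a 6-h fast, serum was collected pretreatment and at day 7 (orbital bleed) and day 14 (cardiac puncture) and stored at -80 °C. Insulin was measured by ELISA. Values are mean ± SEM.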
# Rattus norvegicus [12] = experiment: Amount of glucose in obese Zucker rats after 1 week of treatment at a dose of 100 mg/kg/day; in short: as §1
# Rattus norvegicus [13] = experiment: Amount of triglycerides in obese Zucker rats at pre-treatment at a dose of 30 mg/kg/day; in short: as §4
# Rattus norvegicus [14] = experiment: Amount of nonesterified fatty acids in obese Zucker rats at pre-treatment at a dose of 0 mg/kg/day; in short: as §4
# Rattus norvegicus [15] = experiment: Amount of insulin in obese Zucker rats after 1 week of treatment at a dose of 30 mg/kg/day; in short: as §6
# Rattus norvegicus [16] = experiment: Amount of nonesterified fatty acids in obese Zucker rats at pre-treatment at a dose of 100 mg/kg/day; in short: as §4
# Rattus norvegicus [17] = experiment: Amount of non-HDL-cholesterol in obese Zucker rats at pre-treatment at a dose of 3 mg/kg/day; in short: as §5
# Rattus norvegicus [18] = experiment: Amount of triglycerides in obese Zucker rats after 2 weeks of treatment at a dose of 30 mg/kg/day; in short: as §4
# Rattus norvegicus [19] = experiment: Amount of insulin in obese Zucker rats after 2 weeks of treatment at a dose of 100 mg/kg/day; in short: as §6
# Rattus norvegicus [20] = experiment: Amount of glucose in obese Zucker rats at pre-treatment at a dose of 3 mg/kg/day; in short: as §1
# Rattus norvegicus [21] = experiment: Percentage change of non-HDL cholesterol levels in obese female Zucker rats after 1 week of pre-treatment at a dose of 100 mg/kg/day
# In short: (§7)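 Female Zucker fatty rats [Crl:(Zuc)-faBR], 10–12 weeks old (400–500 g), acclimated 7 days and fed rodent chow. Dosed once daily by oral gavage in 20% EtOH/80% PEG-200 (v/v), at 0.25% of body weight, for 2 weeks. Blood taken after a 6-h fast: orbital plexus before dosing and at day 7, cardiac puncture at day 14. Serum lipoprotein cholesterol measured by Superose 6 gel filtration with on-line cholesterol detection. Values are % change from pretreatment, mean ± SEM.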
# Rattus norvegicus [22] = experiment: Amount of triglycerides in obese Zucker rats after 2 weeks of treatment at a dose of 100 mg/kg/day; in short: as §4
# Rattus norvegicus [23] = experiment: Amount of glucose in obese Zucker rats at pre-treatment at a dose of 10 mg/kg/day; in short: as §1
# Rattus norvegicus [24] = experiment: Amount of non-HDL-cholesterol in obese Zucker rats after 2 weeks of treatment at a dose of 10 mg/kg/day; in short: as §3
# Rattus norvegicus [25] = experiment: Percentage change of triglycerides in obese female Zucker rats after 1 week of pre-treatment at a dose of 100 mg/kg/day; in short: as §7
# Rattus norvegicus [26] = experiment: Amount of insulin in obese Zucker rats at pre-treatment at a dose of 3 mg/kg/day; in short: as §6
# Rattus norvegicus [27] = experiment: Percentage change of triglycerides in obese female Zucker rats after 2 weeks of pre-treatment at a dose of 100 mg/kg/day; in short: as §7
# Rattus norvegicus [28] = experiment: Amount of insulin in obese Zucker rats after 1 week of treatment at a dose of 3 mg/kg/day; in short: as §6
# Rattus norvegicus [29] = experiment: Amount of nonesterified fatty acids in obese Zucker rats after 1 week of treatment at a dose of 0 mg/kg/day; in short: as §4
# Rattus norvegicus [30] = experiment: Percent decrease in non-HDL-cholesterol in obese Zucker rats after 1 week of treatment at a dose of 30 mg/kg/day; set-up: scale not given: the % may be the effect or the level left; in short: as §2
# Rattus norvegicus [31] = experiment: Percent decrease in nonesterified fatty acids in obese Zucker rats after 2 weeks of treatment at a dose of 100 mg/kg/day; set-up: scale not given: the % may be the effect or the level left; in short: as §2
Compound,Activity (Rattus norvegicus [2]) [%],Activity (Rattus norvegicus [3]) [mg/dL],Activity (Rattus norvegicus [4]) [mg/dL],Activity (Rattus norvegicus [5]) [mg/dL],Activity (Rattus norvegicus [6]) [mg/dL],Activity (Rattus norvegicus [7]) [mg/dL],Activity (Rattus norvegicus [8]) [mg/dL],Activity (Rattus norvegicus [9]) [mg/dL],Activity (Rattus norvegicus [10]) [mg/dL],Activity (Rattus norvegicus [11]) [ng/mL],Activity (Rattus norvegicus [12]) [mg/dL],Activity (Rattus norvegicus [13]) [mg/dL],Activity (Rattus norvegicus [14]) [mg/dL],Activity (Rattus norvegicus [15]) [ng/mL],Activity (Rattus norvegicus [16]) [mg/dL],Activity (Rattus norvegicus [17]) [mg/dL],Activity (Rattus norvegicus [18]) [mg/dL],Activity (Rattus norvegicus [19]) [ng/mL],Activity (Rattus norvegicus [20]) [mg/dL],Change (Rattus norvegicus [21]) [%],other results
CC(C)(CO)CCCCC(=O)CCCCC(C)(C)CO,-30,53,25,79,800,103,39,933,25,7.8,120,998,1.2,9.1,1.4,24,985,11,118,-23,Activity (Rattus norvegicus [1]): 112 mg/dL; Activity (Rattus norvegicus [22]): 702 mg/dL; Activity (Rattus norvegicus [23]): 112 mg/dL; Activity (Rattus norvegicus [24]): 25 mg/dL; Change (Rattus norvegicus [25]): -54%; Activity (Rattus norvegicus [26]): 8.8 ng/mL; Change (Rattus norvegicus [27]): -29%; Activity (Rattus norvegicus [28]): 7.5 ng/mL; Activity (Rattus norvegicus [29]): 1.3 mg/dL
CC(C)(CCCCC(=O)CCCCC(C)(C)C(=O)O)C(=O)O,-33,39,24,68,775,103,33,130,40,8.6,113,1242,1.5,9.2,1.2,32,962,9.5,108,-62,Activity (Rattus norvegicus [1]): 115 mg/dL; Activity (Rattus norvegicus [30]): -23%; Activity (Rattus norvegicus [22]): 440 mg/dL; Activity (Rattus norvegicus [23]): 113 mg/dL; Activity (Rattus norvegicus [31]): -45%; Activity (Rattus norvegicus [24]): 27 mg/dL; Change (Rattus norvegicus [25]): -75%; Activity (Rattus norvegicus [26]): 10.4 ng/mL; Change (Rattus norvegicus [27]): -69%; Activity (Rattus norvegicus [28]): 10.7 ng/mL; Activity (Rattus norvegicus [29]): 1.5 mg/dL
CC(C)(CCCCCC(=O)CCCCCC(C)(C)C(=O)O)C(=O)O,-30,138,23,141,995,124,77,950,20,7.3,92,982,1.3,6.4,1.4,22,475,6,114,-98,Activity (Rattus norvegicus [30]): -48%; Activity (Rattus norvegicus [22]): 78 mg/dL; Activity (Rattus norvegicus [23]): 120 mg/dL; Activity (Rattus norvegicus [31]): -52%; Change (Rattus norvegicus [25]): -93%; Activity (Rattus norvegicus [26]): 8.6 ng/mL; Change (Rattus norvegicus [27]): -94%; Activity (Rattus norvegicus [28]): 10 ng/mL; Activity (Rattus norvegicus [29]): 1.3 mg/dL

# Source: ChEMBL document CHEMBL1137992, “Long hydrocarbon chain keto diols and diacids that favorably alter lipid disorders in vivo” (J Med Chem, 2004)
